In BindingDB's records for doi:10.1016/s0960-894x(01)00689-8 (Niddk, 2001):

Tests used:
[1] = biological target: Delta-type opioid receptor (Rattus norvegicus, UniProt P33533); assay: Binding affinity for delta opioid receptor by displacing [3H]DADL was determined
Procedure, shortened: (§1)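 Radioligand displacement binding at opioid receptors, with Ki values derived. Each receptor used its own radioligand: mu was [3H]DAMGO, delta was [3H]DADL and kappa was [3H]U69593.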

Mu-type opioid receptor = Mu-type opioid receptor (Rattus norvegicus, UniProt P33535); assay: Binding affinity for mu opioid receptor by displacing [3H]-DAMGO was determined; procedure, shortened: as §1
[2] = Binding affinity for gamma-S binding assay
[3] = biological target: Kappa-type opioid receptor (Cavia porcellus, UniProt P41144); assay: Binding affinity for kappa opioid receptor by displacing [3H]U-69593 was determined; procedure, shortened: as §1
[4] = Binding affinity for gamma-S binding assay; Inactive

Chain of Mu-type opioid receptor (P33535 whole entry): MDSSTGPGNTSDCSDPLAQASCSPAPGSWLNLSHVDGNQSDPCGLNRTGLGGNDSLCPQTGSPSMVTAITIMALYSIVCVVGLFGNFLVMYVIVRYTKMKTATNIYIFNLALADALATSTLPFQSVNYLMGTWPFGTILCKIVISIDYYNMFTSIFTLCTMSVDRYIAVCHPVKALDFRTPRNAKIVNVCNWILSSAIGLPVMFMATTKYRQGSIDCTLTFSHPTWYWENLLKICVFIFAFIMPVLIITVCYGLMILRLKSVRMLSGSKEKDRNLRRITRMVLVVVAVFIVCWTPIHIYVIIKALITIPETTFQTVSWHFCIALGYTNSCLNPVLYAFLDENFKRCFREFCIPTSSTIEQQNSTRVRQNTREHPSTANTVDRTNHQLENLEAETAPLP
Chain of Delta-type opioid receptor (P33533 whole entry): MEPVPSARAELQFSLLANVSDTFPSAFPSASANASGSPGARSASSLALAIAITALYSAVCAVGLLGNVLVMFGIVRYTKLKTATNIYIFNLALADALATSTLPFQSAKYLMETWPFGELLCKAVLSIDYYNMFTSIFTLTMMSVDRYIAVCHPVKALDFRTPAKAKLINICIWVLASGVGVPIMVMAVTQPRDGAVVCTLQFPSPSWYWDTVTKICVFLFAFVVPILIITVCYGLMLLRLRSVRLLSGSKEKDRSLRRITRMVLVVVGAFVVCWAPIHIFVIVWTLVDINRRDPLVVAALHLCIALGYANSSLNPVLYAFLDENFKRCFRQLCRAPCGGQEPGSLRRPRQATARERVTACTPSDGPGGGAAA
Chain of Kappa-type opioid receptor (P41144 whole entry): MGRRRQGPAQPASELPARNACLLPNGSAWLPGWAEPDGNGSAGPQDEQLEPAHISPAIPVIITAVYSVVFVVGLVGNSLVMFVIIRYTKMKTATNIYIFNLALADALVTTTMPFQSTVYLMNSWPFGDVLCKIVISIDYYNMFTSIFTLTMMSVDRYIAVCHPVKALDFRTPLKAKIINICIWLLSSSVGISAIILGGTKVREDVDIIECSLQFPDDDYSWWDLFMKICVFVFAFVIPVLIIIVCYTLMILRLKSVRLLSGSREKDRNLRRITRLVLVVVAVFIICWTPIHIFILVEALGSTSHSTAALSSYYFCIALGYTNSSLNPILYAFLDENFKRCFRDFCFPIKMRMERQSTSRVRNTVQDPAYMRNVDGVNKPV

Structure (SMILES): CCCC[C@H]1c2c([nH]c3ccccc23)[C@@H]2Oc3c(O)ccc4c3C23CCN(C)C(C4)C13 (some centres not stated) [Indole Derivative]
- Ki [1]: 22 nM
- Ki (Mu-type opioid receptor): 1100 nM
- Ki [2]: 46 nM

Structure (SMILES): C[C@H]1c2c([nH]c3ccccc23)[C@@H]2Oc3c(O)ccc4c3C23CCN(CC2CC2)C(C4)C13 (some centres not stated)
- Ki [1]: 2.3 nM
- Ki [3]: 36 nM
- Ki (Mu-type opioid receptor): 66 nM

Structure (SMILES): COc1ccc2c3c1O[C@H]1c4[nH]c5ccccc5c4CC4C(C2)N(C)CCC341 (some centres not stated) [Indole Derivative]
- Ki [1]: 95 nM
- Ki (Mu-type opioid receptor): > 5000 nM
- Ki [2]: 290 nM

Structure (SMILES): CN1CC[C@]23c4c5ccc(O)c4O[C@H]2c2[nH]c4ccccc4c2C[C@H]3[C@H]1C5
- Ki [1]: 2.4 nM
- Ki [2]: 15 nM

Structure (SMILES): CCCC[C@H]1c2c([nH]c3ccccc23)[C@@H]2Oc3c(OC)ccc4c3C23CCN(C)C(C4)C13 (some centres not stated) [Indole Derivative]
- Ki [1]: 370 nM
- Ki [4]: > 750 nM
- Ki (Mu-type opioid receptor): > 4300 nM

Structure (SMILES): C[C@H]1c2c([nH]c3ccccc23)[C@@H]2Oc3c(O)ccc4c3C23CCN(C)C(C4)C13 (some centres not stated) [Indole Derivative]
- Ki [1]: 0.7 nM
- Ki (Mu-type opioid receptor): 240 nM
- Ki [2]: 49 nM

Structure (SMILES): C/C=C/C(=O)N1CCC23c4c5ccc(O)c4O[C@H]2c2[nH]c4ccccc4c2[C@H](C)C3C1C5 (some centres not stated)
- Ki [1]: 2.3 nM
- Ki [3]: 120 nM

Structure (SMILES): COc1ccc2c3c1O[C@H]1c4[nH]c5ccccc5c4[C@H](C)C4C(C2)N(C)CCC341 (some centres not stated) [Indole Derivative]
- Ki [1]: 27 nM
- Ki (Mu-type opioid receptor): > 4800 nM
- Ki [2]: 330 nM
